Results as given in ChEMBL document CHEMBL4818983, “Structure-activity relationship and hypoglycemic activity of tricyclic matrines with advantage of treating diabetic nephropathy” (Eur J Med Chem, 2020).
The source made the active and inactive calls. No cut-off for these calls is given here.

Columns and labels:
[1] = tested on: Mus musculus; assay: Antidiabetic activity in KK-Ay mouse assessed as effect on AGE level at 50 mg/kg, po for 24 hrs by ELISA (Rvb 2.85 +/- 0.92 ug/ml); format: functional
[2] = species: Mus musculus; assay: Anti-diabetic activity in high fat diet-fed C57BL/6J mouse model of obesity and diabetes assessed as […] in total protein level in urine measured after 24 hrs; format: functional, organism-based
Method in brief: (§1)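 Before study end, 24-h urine collected from C57BL/6J controls and KK-Ay mice (untreated, oral 50 or 100 mg/kg compound, or 5 mg/kg rosiglitazone). Volume, glucose, total protein and microalbumin measured by kits. Mean ± SD, 8-9 mice per group, vs C57BL/6J or untreated KK-Ay.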

[3] = tested on: HepG2; assay: Cytotoxicity against human HepG2 cells upto 160 uM after 24 hrs by MTT assay; format: cell-based; details: hepg2, 24 h
Method in brief: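 HepG2 cells exposed to compound; cell growth measured; CC50 derived from the concentration–growth relationship.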

[4] = tested on: Mus musculus; assay: Antidiabetic activity in KK-Ay mouse assessed as effect on Triglycerides level at 50 mg/kg, […] by ELISA (reference value: 4.01 +/- 1.83 mM); format: functional
[5] = tested on: Mus musculus; assay: Anti-diabetic activity in high fat diet-fed KK-Ay mouse model of obesity and diabetes assessed as reduction in total protein level in urine at 50 to 100 mg/kg, po measured after 24 hrs; format: functional, organism-based; details: dose 50-100 mg/kg; method in brief: as §1
[6] = tested on: Mus musculus; assay: Anti-diabetic activity in overnight fasted diabetic KK-Ay mouse assessed as increase in insulin responsiveness by measuring blood glucose at 50 to 100 mg/kg, po measured after 35 days by insulin tolerance test; format: functional, organism-based; details: dose 50-100 mg/kg, time 35.0 day
Method in brief: (§2)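 KK-Ay mice orally treated with 50 or 100 mg/kg compound or 5 mg/kg rosiglitazone, C57BL/6J as normal controls. After 35 days of treatment, oral glucose tolerance test and insulin tolerance test run. Blood glucose plotted against time, AUC calculated. Mean ± SD, 8-9 mice per group.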

[7] = tested on: HepG2; assay: Induction of glycolysis in human HepG2 cells assessed as increase in lactate release at 10 to 40 uM measured after 24 hrs; details: dose 10-40 µM
[8] = tested on: Mus musculus; assay: Antidiabetic activity in KK-Ay mouse assessed as effect on BUN level at 50 mg/kg, po for 24 hrs by ELISA (reference value: 12.8 +/- 2.97 mM); format: functional
[9] = Acute toxicity in Kunming mouse assessed as effect on blood BUN level at 250 to 1000 mg/kg, po administered as single dose measured for 7 days; format: organism-based; details: in vivo, 168 h, dose 250-1000 mg/kg, time 7 day
Method in brief: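 Kunming mice each received one oral dose at 250, 500, 750 or 1000 mg·kg^-1 and were closely monitored for 7 days. At the end, blood was sampled and GOT, GPT, BUN and CRE were measured […] as liver and kidney function markers.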

[10] = tested on: HepG2; assay: Increase in glucose consumption in human HepG2 cells at 10 to 40 uM measured after 24 hrs; format: functional, cell-based; details: dose 10-40 µM
Method in brief: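 HepG2 cells treated 24 h at the indicated concentrations; RGZ as reference. Supernatants used for glucose consumption and lactate release; lysed cells used for ATP, normalized to protein content. Mean ± SD of 3 or 4 separate experiments; compared with DMSO.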

[11] = tested on: Mus musculus; assay: Antidiabetic activity in KK-Ay mouse assessed as effect on insulin level at 50 mg/kg, […] by ELISA (reference value: 226 +/- 15.5 mU/l); format: functional
[12] = tested on: HepG2; assay: Increase in glucose consumption in human HepG2 cells assessed as Gx/GDMSO ratio at 25 uM by glucose oxidase assay; format: functional
Method in brief: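 HepG2 glucose consumption screen. Test compounds at 25 μM, metformin at 5 mM. Activity expressed as ratio of glucose consumption to DMSO-treated cells (Gx/G_DMSO).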

[13] = Effect on high fat diet-fed KK-Ay mouse model of obesity and diabetes assessed as food intake at 50 mg/kg, po (reference value: 5.67 +/- 0.55 g/day); format: ADME, organism-based; details: in vivo
Method in brief: (§3)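 KK-Ay mice on lipogenic diet, with C57BL/6J mice as normal controls, dosed orally at 50 or 100 mg/kg (test) or 5 mg/kg (RGZ). Food intake (g/day), water intake (mL/day) and body weight recorded before and after treatment; body weight gain calculated. Mean±SD, 8-9 mice per group.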

[14] = tested on: Mus musculus; assay: Antidiabetic activity in KK-Ay mouse assessed as reduction in fasting blood glucose level at 50 mg/kg, po for 50 days by glucose oxidase method (reference value: 13.2 +/- 2.51 mM); format: functional; details: time 50 day
Method in brief: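 Lipogenic-diet KK-Ay mice given 50 or 100 mg/kg compound or 5 mg/kg rosiglitazone orally for 50 days, C57BL/6J as normal controls. Fasting blood glucose, glycosylated haemoglobin, AGE, insulin, HOMA-IR, cholesterol, LDL-c, TG, serum creatinine and BUN determined. Mean ± SD, 8-9 mice per group.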

[15] = Effect on high fat diet-fed KK-Ay mouse model of obesity and diabetes assessed as total body weight gain at 50 mg/kg, po (reference value: 43.5 +/- 5.24 g); format: ADME, organism-based; details: in vivo; method in brief: as §3
[16] = tested on: Mus musculus; assay: Anti-diabetic activity in overnight fasted diabetic KK-Ay mouse assessed as reduction in blood glucose AUC at 5 mg/kg, po […] measured after 35 days by oral glucose tolerance test; format: functional, organism-based; method in brief: as §2
[17] = tested on: Mus musculus; assay: Anti-diabetic activity in high fat diet-fed KK-Ay mouse model of obesity and diabetes assessed as improved pathological changes in pancreas at 50 to 100 mg/kg, po by hematoxylin and eosin staining based histopathological analysis; format: functional, organism-based; details: dose 50-100 mg/kg
Method in brief: (§4)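 Mice sacrificed at study end, with KK-Ay given 50 or 100 mg/kg compound or 5 mg/kg rosiglitazone orally and C57BL/6J as normal controls. Kidney and pancreas sections H&E stained, imaged at 200×, pathological changes scored. Mean ± SD of 8-9 mice per group.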

[18] = Effect on high fat diet-fed KK-Ay mouse model of obesity and diabetes assessed as food intake at 100 mg/kg, po (reference value: 5.67 +/- 0.55 g/day); format: ADME, organism-based; details: in vivo; method in brief: as §3
[19] = tested on: Mus musculus; assay: Antidiabetic activity in KK-Ay mouse assessed as effect on serum Creatinine level at 50 mg/kg, po for 24 hrs by ELISA (reference value: 124 +/- 35.1 uM); format: functional
[20] = Acute toxicity in po dosed Kunming mouse administered as single dose measured for 7 days; format: organism-based; details: in vivo, time 7 day
Method in brief: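 Kunming mice each received one oral dose at 250, 500, 750 or 1000 mg·kg^-1 and were closely monitored for 7 days. The median lethal dose (LD50) was estimated from this single-dose experiment.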

[21] = tested on: Mus musculus; assay: Anti-diabetic activity in high fat diet-fed KK-Ay mouse model of obesity and diabetes assessed as reduction in microalbumin level in urine at 50 to 100 mg/kg, po measured after 24 hrs; format: functional, organism-based; details: dose 50-100 mg/kg; method in brief: as §1
[22] = tested on: Mus musculus; assay: Anti-diabetic activity in high fat diet-fed KK-Ay mouse model of obesity and diabetes assessed as improved pathological changes in kidney at 50 to 100 mg/kg, po by hematoxylin and eosin staining based histopathological analysis; format: functional, organism-based; details: dose 50-100 mg/kg; method in brief: as §4

With `CCCC[C@@H]1[C@H]2CCCN3CCC[C@@H](CN1S(=O)(=O)c1ccc(C(F)(F)F)cc1)[C@@H]23` the Activity [1] was 1.59 µg/mL, the Activity [2] was “inactive” and the Activity [3] was “Non-Toxic”. For the same molecule, the Activity [4] was 2.89 mM, the Activity [5] was “Active” and the Activity [6] was “Active”. The Activity [7] was “Dose-Dependent Effect”, the Activity [8] was 12.7 mM and the Activity [9] was “Non-Toxic”. For the same molecule, the Activity [10] was “Dose-Dependent Effect”, the Activity [11] was 177 mU/L and the Ratio [12] was 1.49. The Activity [13] was 5.2 g/day, the Activity [14] was 9.44 mM and the Activity [15] was 3.52 g. For the same molecule, the Activity [16] was “Active”, the Activity [17] was “Active” and the Activity [18] was 5.28 g/day. The Activity [19] was 88.8 µM, the LD50 at 168 h [20] was 1000 mg/kg and the Activity [21] was “Active”. The Activity [22] was “Active”.
